Screening results from PubChem BioAssay.
In the library only some 5.8% were active in any assay of this set; here they are far more common.
RBBP9 inh: inhibitors of human serine hydrolase RBBP9. O75884. recombinant RBBP9, FP-Rh probe fluorescence polarization. inhibition, % at 7.94 µM. hit rate 0.2% among 220,000;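 active means inhibition above the campaign mean of all tested compounds plus 3 SD, cut at about 14% in these data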
Target sequence (O75884 whole entry, looked up): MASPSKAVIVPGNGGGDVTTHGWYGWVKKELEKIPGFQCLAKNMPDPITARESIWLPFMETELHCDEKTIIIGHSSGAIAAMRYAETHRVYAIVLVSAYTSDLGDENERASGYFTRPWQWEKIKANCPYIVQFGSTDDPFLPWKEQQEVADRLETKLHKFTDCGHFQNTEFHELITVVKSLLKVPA
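Test system: recombinant human RBBP9. Quantity: 2.5 µM RBBP9 dispensing solution, before mixing. Detection: FP readout at 525/598 nm. Reagent: Serine-hydrolase probe FP-Rh, 375 nM pre-mixing. Measure: % inhibition. Control set: DMSO-treated enzyme wells and wells lacking RBBP9. Buffer or medium: Tris-NaCl-Pluronic buffer, pH 8.0. Times: preincubation 30 min plus labeling 45 min at 25 °C.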
WT yeast gro inh: growth inhibition of WT yeast, mitochondrial fusion screen | mitochondrial fusion phenotypic screen, WT strain | inhibition, % at 10 µM | hit rate 2.1% among 190,000 | AID 1362; in the data active means inhibition above about 58%; tested in S. cerevisiae
KCC2 mod: modulates chloride dependent transport by human KCC2. KCC2 cells, thallium flux FluoZin-2 fluorescence. B-score of Tl+ flux slope (higher = more flux/activation; lower = inhibition) at 10 µM. hit rate 2.2% among 190,000. Q9H2X9;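 active means thallium flux slope and its plate-corrected score both differing from the plate sample mean at a set confidence after two filtering rounds, in either direction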;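 further: slope of fluorescence scaled to starting intensity during 10 to 20 s after thallium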
ROMK mod: human ROMK K+ channel modulation, primary screen. P48048. Tet-inducible ROMK, thallium flux fluorescence; actives lie on both sides. B-score at 10 µM. hit rate 2% among 130,000;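 active means signal ratio slope over the read window, or its plate-corrected B-score, at least 3 SD from the plate mean, either direction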;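 further: B-score of the F/F0 ratio slope over 7 to 12 s after thallium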
p47phox inh: inhibitors of human p47phox binding; P14598; p47phox/p22phox peptide binding, fluorescence polarization, 2 h; inhibition, % at 24.7 µM; hit rate 0.53% among 220,000; AID 1274;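 active means inhibition above about 30%, limit read from the data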
14-3-3 Bad inh: disrupts binding of bovine 14-3-3 zeta to phospho-Bad peptide; P63103; TR-FRET 14-3-3zeta/Dy647-pBad peptide displacement, 1 h; inhibition, % at 21.7 µM; hit rate 0.71% among 220,000;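 active means inhibition above about 70%, limit read from the data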
Target sequence (P63103 whole entry, looked up): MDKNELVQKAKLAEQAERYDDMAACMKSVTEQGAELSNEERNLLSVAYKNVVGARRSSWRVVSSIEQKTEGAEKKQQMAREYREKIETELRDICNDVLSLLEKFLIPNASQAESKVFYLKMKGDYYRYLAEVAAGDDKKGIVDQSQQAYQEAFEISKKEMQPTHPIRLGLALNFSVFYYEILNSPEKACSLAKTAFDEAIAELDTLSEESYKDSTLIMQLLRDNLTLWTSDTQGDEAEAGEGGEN
KCC2 secondary: KCC2 (human) modulation, secondary assay. HEK293-KCC2, thallium flux, FluoZin2 fluorescence; active compounds read high. AID 1713. normalised thallium flux (F/F0 slope) at 10 µM. shares compounds with KCC2 mod. hit rate 15% among 3,700;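 active means thallium flux slope above the same plate's solvent-only control mean plus 3 SD; inconclusive means the two replicate wells disagree; inactive means no significant difference from solvent-only control wells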
KCC2 bumet counter: thallium flux despite bumetanide block in KCC2 cells, secondary assay 3 | HEK293-KCC2 + bumetanide/ouabain, thallium flux FluoZin2; active compounds read high | AID 1714 | shares compounds with KCC2 mod | hit rate 49% among 3,700 | normalized thallium flux at 10 µM;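 active means thallium entry rate above the same plate's blocked-transporter control wells by more than 3 SD; inconclusive means the two repeat wells disagree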;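 further: raw slope of fluorescence over initial fluorescence between 10 and 20 s after thallium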
KCC2 sec2: KCC2 (human) modulation, second secondary assay. shares compounds with KCC2 mod. HEK293-KCC2, thallium flux FluoZin2 fluorescence; actives lie on both sides; F/F0 rise rate, 10–20 s post-thallium. normalized thallium flux at 10 µM. hit rate 23% among 3,700. AID 1715;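 active means thallium flux slope more than 3 SD above or below the plate's solvent-only control mean, mostly below; inconclusive means the two repeat wells disagreed; inactive means no significant shift from solvent-only controls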
HEK counter1: counter-screen for KCC2 modulators: effect in parental HEK293 cells; shares compounds with KCC2 mod; hit rate 46% among 3,700; thallium flux rate (normalised fluorescence) at 10 µM; thallium flux FluoZin2, ouabain; baseline-ratio fluorescence slope, 10–20 s after thallium;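 active means thallium flux rate significantly above the same plate's solvent-only control wells, beyond their mean plus 3 SD; inconclusive means the two replicate wells gave conflicting results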
KCC2 ouabain: modulates human KCC2 on retest with ouabain; shares compounds with KCC2 mod; HEK293-KCC2, thallium flux FluoZin2 fluorescence; bidirectional: low = inhibitor, high = activator; raw Tl+ flux slope (below DMSO = inhibition, above = activation) at 10 µM; hit rate 48% among 3,700; AID 1717;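 active means thallium flux slope beyond 3 SD from same-plate DMSO control mean in most replicates, usually higher, sometimes lower; inconclusive means repeat tests gave conflicting results; inactive means no significant difference from controls in most replicates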;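 further: slope of initial-normalized fluorescence between seconds 10 and 20 after thallium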
HEK293 Tl flux2: acts in parental HEK cells, second KCC2 counter-screen; shares compounds with KCC2 mod; HEK293 parental, thallium flux FluoZin-2 fluorescence slope; thallium flux slope at 10 µM; hit rate 33% among 3,700; AID 1718;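 active means thallium flux slope above the same plate's solvent-control mean plus 3 SD in both duplicate wells; inconclusive means duplicate wells that disagreed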;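 further: run without ouabain in cells lacking the KCC2 cotransporter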
Hits are given with their value; - = inactive; ? = inconclusive; . = not tested or not shown.

SMILES | RBBP9 inh | WT yeast gro inh | KCC2 mod | ROMK mod | p47phox inh | 14-3-3 Bad inh | KCC2 secondary | KCC2 bumet counter | KCC2 sec2 | HEK counter1 | KCC2 ouabain | HEK293 Tl flux2
Cc1ccc(C(C#N)c2ccc3c(C(F)(F)F)cc(C(F)(F)F)nc3n2)cc1 (stereo unspecified) | - | 69.4 | 13.4 | . | - | - | 0.0216 | 0.0646 | ? | 0.0165 | 0.0329 | 0.0161
CCOC(=O)Cn1c(=O)oc2cc(S(=O)(=O)N(C)c3cccc(C)c3)ccc21 | - | . | - | - | - | - | . | . | . | . | . | .
COc1ccc(N(CCC#N)C(=O)/C(C#N)=C\c2cccs2)cc1 | - | . | - | . | - | - | . | . | . | . | . | .
O=Nc1ccc(NOC(=O)c2ccccc2)cc1 | - | - | - | - | - | - | . | . | . | . | . | .
C/C(=N\Nc1nc(-c2ccccn2)nc2ccccc12)c1ccc(F)cc1 | - | . | - | . | - | - | . | . | . | . | . | .
Cc1nn(-c2ccccc2)c(Cl)c1/C=C1\SC(=S)NC1=O | - | - | 35 | - | - | - | 0.037 | 0.16 | - | 0.063 | 0.067 | 0.027
CC(C)NC(=O)N(Cc1ccccc1)Cc1cccs1 | - | . | - | . | - | - | . | . | . | . | . | .
Cc1cccc(-n2c(-c3csc(C)c3)n[nH]c2=S)c1 | - | - | - | - | - | - | . | . | . | . | . | .
Cc1ccc(C)c(NC(=S)N(C)CCO)c1 | - | - | - | . | - | - | . | . | . | . | . | .
O=C(/C=C/c1ccccc1)NCCSCc1ccccc1Cl | - | - | -3.8 | . | - | - | - | - | - | - | 0.017 | -
Cc1ccc(S(=O)(=O)N(CC(=O)N/N=C/c2ccccc2C(=O)O)c2cc(Cl)cc(Cl)c2)cc1 | - | - | - | - | - | - | . | . | . | . | . | .
O=C(Cc1cccs1)Nc1cccc(-c2ccc3nncn3n2)c1 | - | - | - | . | - | - | . | . | . | . | . | .
O=C(NCc1csc(-c2ccccc2)n1)c1cc(F)cc2c1OCOC2 | - | . | -3.8 | . | - | - | ? | - | - | - | 0.015 | -
CCSC1=N/C(=C/c2ccsc2)C(=O)N1c1ccccc1 | - | - | -4.72 | - | - | - | - | - | - | - | - | -
C#Cc1ccc([C@H]2C=C(C(=O)N3CCN(Cc4ccccc4)CC3)O[C@@H](OCC)[C@@H]2CCCO)cc1 | - | - | - | . | . | - | . | . | . | . | . | .
Cc1ccc(O)c(C(=O)CC(=O)c2cccc(F)c2)c1 | - | - | 51 | . | - | - | - | 0.05 | 0.059 | 0.058 | 0.055 | 0.053
Cc1occc1C(=O)N/N=C/c1ccc(Br)s1 | - | - | 78.4 | - | . | - | ? | 0.0297 | - | 0.0363 | 0.0523 | 0.0216
COc1ccc(C(=O)NC(=S)N2CCCc3ccccc32)cc1OC | - | - | 5.3 | - | - | - | - | 0.023 | - | 0.012 | ? | 0.012
NC(=O)C(c1ccc(Sc2ccccc2)nn1)c1ccc(Cl)cc1Cl (stereo unspecified) | - | - | 4 | - | - | - | - | - | - | - | - | -
CC(=O)c1csc(CS(=O)(=O)c2ccccn2)n1 | - | . | - | - | - | - | . | . | . | . | . | .
O=c1c2ccccc2nnn1Cc1ccccn1 | - | - | -5 | - | - | - | - | ? | - | - | - | -
CC(NCCN(C)C)C(=O)C12CC3CC(CC(C3)C1)C2 (stereo unspecified) | - | . | - | . | - | - | . | . | . | . | . | .
CCCCCn1c(N2CCC(Cc3ccccc3)CC2)nc2c1c(=O)[nH]c(=O)n2C | - | 88.5 | -5.48 | . | . | . | - | - | - | - | - | -
C/C(=N\NC(=O)c1ccc2c(c1)OCO2)c1ccco1 | - | - | - | - | - | - | . | . | . | . | . | .
CCNC(=S)NNC(=O)c1csc2c1CCC(C)C2 (stereo unspecified) | - | - | - | . | - | - | . | . | . | . | . | .
SMILES | RBBP9 inh | WT yeast gro inh | KCC2 mod | ROMK mod | p47phox inh | 14-3-3 Bad inh | KCC2 secondary | KCC2 bumet counter | KCC2 sec2 | HEK counter1 | KCC2 ouabain | HEK293 Tl flux2
O=C(N=Nc1ccc(NOC(=O)c2ccccc2Br)cc1)c1ccccc1O | - | - | 4.19 | - | - | - | - | 0.0209 | - | 0.0131 | ? | -
COc1ccc(OCCCc2c(C)n[nH]c2C)cc1 | - | - | 4.8 | - | - | - | - | - | - | - | - | ?
Cc1cccc(-c2nc(=S)c3c(o2)CCCC3)c1 | - | . | 53 | . | - | - | 0.015 | 0.03 | - | 0.015 | ? | ?
CC(=O)Nc1nc2n(n1)C(c1ccccc1)C=C(c1ccccc1)N2 (stereo unspecified) | - | - | - | . | - | - | . | . | . | . | . | .
COc1cc(C=C2C(=O)OC(c3ccccc3)OC2=O)cc(Br)c1O (stereo unspecified) | - | - | - | - | - | - | . | . | . | . | . | .
N#Cc1ccccc1Sc1ccccc1C(=O)OCc1nnc(-c2ccccc2)o1 | - | - | -3.79 | . | - | - | ? | - | - | 0.0102 | ? | -
O=S(=O)(Nc1ccc(-n2cnnn2)cc1)c1ccc(F)c(F)c1F | - | . | - | . | - | - | . | . | . | . | . | .
S=c1nc(-c2ccccc2)[nH]c2ccc(Br)cc12 | - | . | 107 | . | - | - | 0.0253 | 0.116 | 0.0993 | 0.108 | 0.108 | 0.0957
O=C1COc2ccc(-c3csc(=Nc4ccc(OC(F)F)cc4)n3CC3CCCO3)cc2N1 (stereo unspecified) | - | - | -4.8 | . | - | - | - | - | - | - | - | -
CC12CCC(C(=O)N/N=C/c3ccc(O)cc3)(OC1=O)C2(C)C (stereo unspecified) | - | . | - | . | - | - | . | . | . | . | . | .
Cc1nn(CCCC(=O)N2CCc3ccccc3C2)c(=O)c2cc3sccc3n12 | - | - | -6.5 | . | - | - | - | - | ? | ? | 0.012 | -
CC(C)c1ccc(/C=C(\NC(=O)c2ccccc2)C(=O)NCCCN2CCOCC2)cc1 | - | . | - | - | - | - | . | . | . | . | . | .
S=c1[nH]nc(-c2cccs2)n1/N=C/c1c(Cl)cccc1Cl | - | - | 34 | - | - | - | - | 0.042 | - | 0.022 | 0.029 | 0.019
COc1ccc(NC(=O)/C=C/c2cc(Br)ccc2OC)cc1 | - | - | - | . | - | - | . | . | . | . | . | .
CCN(CCCn1c(=S)[nH]c2ncccc2c1=O)c1ccccc1 | - | - | 78.4 | . | - | - | 0.0186 | 0.142 | - | 0.116 | 0.119 | 0.0228
CCc1ccccc1NC(=S)NN | - | - | - | - | - | - | . | . | . | . | . | .
Cc1oc(-c2cc(F)ccc2F)nc1CN1CCN(c2cnccn2)CC1 | - | - | -5.04 | - | - | - | - | - | - | - | - | ?
